AI-2 QS modul: modulators of Vibrio harveyi AI-2 quorum sensing system; Vibrio harveyi JMH597 AI-2 luminescence/OD600 ratio, 9 h; hits give low values; strain lacks LuxN and CqsS sensors; 0 = neutral-control median; activity change, % at 7.5 µM; 300,000 tested, 0.4% active; AID 2094; in the data active means activity change below about -75%, passing the limit was not always enough;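 further: luminescence divided by OD600 gain over 9 h not by final OD600 alone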
MC4R antag cAMP: antagonists of human melanocortin 4 receptor (MC4R) | P32245 | MC4R-expressing cells, MTII-stimulated cAMP, LANCE TR-FRET | inhibition, % at 6.5 µM | 360,000 tested, 0.48% active;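 active means inhibition above its plate's cutoff, the mean of tested wells on that plate plus 3 SD, cut at about 29% in these data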;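 further: 0% = Melanotan II alone and 100% = Melanotan II plus saturating MCL0020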
Target sequence (P32245 whole entry, looked up): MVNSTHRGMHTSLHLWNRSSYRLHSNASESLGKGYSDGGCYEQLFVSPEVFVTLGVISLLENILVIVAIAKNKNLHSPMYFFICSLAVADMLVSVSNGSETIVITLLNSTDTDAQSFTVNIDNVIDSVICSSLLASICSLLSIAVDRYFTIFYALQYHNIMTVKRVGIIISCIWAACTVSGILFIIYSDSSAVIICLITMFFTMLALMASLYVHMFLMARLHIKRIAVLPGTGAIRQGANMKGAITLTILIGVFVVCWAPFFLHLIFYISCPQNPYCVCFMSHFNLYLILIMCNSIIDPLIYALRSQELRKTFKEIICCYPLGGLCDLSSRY
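Test system: U2OS cells stably expressing human melanocortin 4 receptor (MC4R); also added: Melanotan II challenge; compound: 6.5 µM single dose; timing: 30-min compound preincubation, 1-h Melanotan II challenge, 1-h detection, room temperature; signal: Eu-cAMP/anti-cAMP TR-FRET, emission 671 nm; repeats: one well per compound, no replicates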
NTR1 agonist: activates human neurotensin receptor 1. activation, % at 20 µM. NTR1-U2OS beta-arrestin-GFP spot imaging, agonist mode. AID 493036. 330,000 tested, 0.17% active;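 active means activation at or above 40% of the spot to cytoplasm intensity ratio, with at least 20 cells analyzed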;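 further: 0% = DMSO without peptide and 100% = 100 nM NTR1 peptide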
MC4R barr agon: human MC4R agonism via beta-arrestin; P32245; U2OS MC4R beta-arrestin complementation, luminescence; percent of melanotan II response, DMSO zero; activation, % at 8.9 µM; 360,000 tested, 0.98% active;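 active means activation above a per-plate cutoff, the mean activation of sample wells on that plate plus 3 SD, cut at about 8% in these data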
An asterisk follows results filed as active; x = no result shown. Rows were chosen to be rich in hits. Some 1.8% of all compounds tested hit in one or more screens of this group.

SMILES	AI-2 QS modul	MC4R antag cAMP	NTR1 agonist	MC4R barr agon
Nc1nc2n[nH]nc2c(=O)[nH]1	-95*	10	-1	-1
COc1cc(NC(=O)c2cc(-c3ccc4c(c3)OCO4)on2)cc(OC)c1OC	27	15	1	8.8*
COc1ccc(C(=O)Nc2ccccc2-c2nnn(CC(N)=O)n2)cc1	x	4	x	1
O=C(/C=C/c1ccc(OCCCF)cc1)NCc1ccc(Cl)c(Cl)c1	21	9	2	8.9*
Cc1noc(C)c1NC(=O)N(C)C[C@H]1Oc2c(NS(=O)(=O)c3cn(C)cn3)cccc2C(=O)N([C@H](C)CO)C[C@@H]1C	x	7	-2	0
CC[C@H](C)Cc1cn([C@@H](CCCN=C(NC(=O)OC(C)(C)C)NC(=O)OC(C)(C)C)C(=O)NCCCCCCCCCCC(=O)N2CCN(C(=O)OC(C)(C)C)CC2)nn1	1	24	45*	0
O=C(O)c1ccc(N/N=C/C2=Cc3ccccc3OC2)cc1	-91*	-4	0	0
CC1CCCCN1S(=O)(=O)c1ccc(C(=O)N(CCCN(C)C)c2nc3ccc(Br)cc3s2)cc1 (stereo not given)	-4	7	24	8.8*
CCOC(=O)C1=C(c2ccccc2)NC(=O)NC1c1cc(Cl)c(O)c(OC)c1 (stereo not given)	17	18	0	-1
COc1cccc(C2c3c(-c4ccccc4O)n[nH]c3C(=O)N2Cc2ccco2)c1 (stereo not given)	2	1	6	0
O=c1[nH]c(=O)n([C@H]2C[C@H](O)[C@@H](CO)O2)cc1F	-99*	2	x	0
COc1ccc(CCNC(=O)C2CCCN(S(C)(=O)=O)C2)cc1OC (stereo not given)	-292*	-5	0	0
COc1cccc(NC(=O)CN(C)C(=O)CCCc2nc3ccccc3c(=O)[nH]2)c1	x	8	-2	-1
C=CCOn1c(C)c(C(C)=O)c2c3nonc3ccc21	10	-4	0	-1
Cc1ccccc1OCC(=O)Nc1ccc2c(c1)Cc1ccccc1-2	2	7	6	28*
CCC(C)[C@H](NC(=O)c1cc2cc(Cl)ccc2n1C)C(=O)N1CCC[C@H]1C(=O)O (stereo not given in full)	13	12	0	-1
COc1ccc(CC(N)c2csc(NC(=O)c3cccc(OC(F)(F)F)c3)n2)cc1 (stereo not given)	x	-12	x	8.9*
CCC(NC(=O)C1C2C=CC(C2)C1C(=O)O)c1ccc(C)cc1 (stereo not given)	32	12	-2	1
CC12CC(NC(=O)N1c1cccc(C(=O)NCc3ccccn3)c1)c1ccccc1O2 (stereo not given)	49	2	0	1
O=C(Oc1ccc2c(=O)c(Oc3ccc4ccccc4c3)coc2c1)c1cncc(Br)c1	-83*	7	-3	-1
CC(=O)Nc1ccc(S(=O)(=O)NN=CCCc2ccccc2)cc1	x	4	x	-2
O=C(CSc1ccc(-c2ccc(-n3cccn3)cc2)nn1)Nc1ccccc1F	14	2	10	11*
O=C(CCl)Nc1cccc(Oc2ccccc2)c1	-6	-5	-1	8.9*
COc1cc(-c2cccc([C@H]3[C@@H]4C=CC[C@@H](C)[C@@H]4C(=O)N3Cc3ccccc3)c2)cc(OC)c1OC	x	11	3	-3
O=C1OCCC1=COCCCCCOC=C1CCOC1=O	x	6	x	-1
SMILES	AI-2 QS modul	MC4R antag cAMP	NTR1 agonist	MC4R barr agon
O=C(Nc1ccc2oc(-c3ccc4ccccc4c3)nc2c1)c1ccc2c(c1)OCCO2	15	18	4	8.6*
C[C@@H]1CN([C@@H](C)CO)C(=O)CCCn2nncc2CO[C@H]1CN(C)S(=O)(=O)c1ccc(Oc2ccccc2)nc1	x	0	x	-1
O=S(=O)(Nc1ccc(Nc2ccccc2)cc1)c1ccc(F)cc1	-95*	2	7	8
O=C(COC(=O)c1ccc(Cl)c(Cl)c1)NC1CCCC1	14	3	1	0
COCc1cc(CN2CCN(CCc3ccccc3)C(CCO)C2)ccc1OC (stereo not given)	14	-7	1	-1
COc1ccc([N+](=O)[O-])cc1C1NN=C(c2ccccc2O)S1 (stereo not given)	14	3	4	10*
Cc1ccc(-n2nc3c(=O)n(CCCC(=O)NCc4ccco4)nc(C)c3c2C)cc1	14	2	0	-2
O=C(CCl)Nc1ccc(-c2ccccc2)cc1	-14	13	6	9.1*
COc1ncnc2c1ncn2CCCNCC(c1ccccc1)c1ccccc1	x	2	x	0
O=S(=O)(N/N=C\c1c(F)cccc1Cl)c1ccc(Cl)cc1	23	1	-1	-3
Cc1cc(C)n(C(C)CNS(=O)(=O)c2ccccc2)n1 (stereo not given)	4	2	4	-1
O=C(CNC(=O)c1sc2ccccc2c1Cl)NCc1cccc(C(F)(F)F)c1	7	7	1	9.4*
Cc1nc(NC(=O)c2ccco2)sc1-c1csc(Nc2ccc(Cl)cc2Cl)n1	30	27	6	8.5*
O=C(CCNS(=O)(=O)c1ccccc1)OCc1nnc(-c2ccccc2)o1	25	6	1	-1
Cc1ccc(S(=O)(=O)NCc2cccnc2)cc1C(=O)N1CCCC1	15	-2	-2	-1
Cn1cnnc1SCC(=O)Nc1ccc(N2CCCCC2)cc1	x	-4	-1	-1
NC(=O)C1CCN(C(=O)NC2CC(=O)N(c3ccc4c(c3)OCCO4)C2)CC1 (stereo not given)	13	0	-1	-1
COc1ccc2[nH]c(C(=O)N3CCC(Cc4ccccc4)CC3)cc2c1	18	12	2	2
O=C(NCc1ccncc1)c1cc(C(=O)C2CC2)c[nH]1	25	1	0	-2
S=C(NCc1ccc(Cl)cc1Cl)Nc1ccccc1	-7	12	2	8.9*
CC(C)=CC(=O)O[C@@H]1Cc2cc3ccc(=O)oc3cc2OC1(C)C	x	-4	0	1
O=C(NNc1nc2cc3c(cc2s1)OCO3)c1cccc(F)c1	-88*	12	0	0
Cc1cc(C)n2nc(N)c(N=Nc3ccc4c(c3)OCO4)c2n1	1	-16	3	8.6*
CCN(c1ccccc1)S(=O)(=O)c1ccc(OC)c(NC(=O)c2ccco2)c1	x	14	x	-1
Cc1cc(OC(C)C(=O)NCc2ccccn2)c2c(C)cc(=O)oc2c1 (stereo not given)	0	13	1	1
SMILES	AI-2 QS modul	MC4R antag cAMP	NTR1 agonist	MC4R barr agon
CCCC(=O)NC(c1ccc(N(C)C)cc1)c1ccc2cccnc2c1O (stereo not given)	-90*	0	4	-1
COc1ccc(OC)c(NC(=O)COC(=O)CN2C(=O)NC3(CCCC3)C2=O)c1	x	1	0	-1
CCCC(=O)NC(=S)Nc1cccc(Cl)c1N1CCCCC1	8	12	32	4
c1ccc(-c2ccc(C3=Nn4c(nnc4-c4cc(-c5ccccc5)n[nH]4)SC3)cc2)cc1	11	0	10	9.7*
COc1ccc(Cl)c(-c2cc(C(=O)NCc3ccc(C(F)(F)F)cc3)[nH]n2)c1	x	-3	x	9.5*
CC1(c2cccc(Br)c2)NC(=O)N(CC(=O)Nc2ccc3c(c2)OCO3)C1=O (stereo not given)	x	1	4	-2
Nc1nonc1C(=O)NCCN=Cc1cc(Cc2ccccc2)cc(Br)c1O	-149*	5	31	9.2*
